The results in this text go back to ChEMBL document CHEMBL4346654 (Eur J Med Chem, 2019).

Converted amounts (≈) assume the structure as drawn.

Common to all, as to assay type: functional
Assay [1] concerns Staphylococcus aureus. Put plainly: Antibacterial activity against MLS-resistant Staphylococcus aureus PU 32 expressing inducible ermA gene assessed as reduction in microbial growth by CLSI based two-fold broth dilution method. For orientation: Broth dilution looks for growth in wells or tubes with falling amounts of substance.
The test system of assay [2] is Streptococcus pneumoniae. Put plainly: Antibacterial activity against erythromycin-susceptible Streptococcus pneumoniae ATCC49619 assessed as reduction in microbial growth by CLSI based two-fold broth dilution method.
Assay [3] relates to Streptococcus pneumoniae. The assay can be described thus: Bactericidal activity against erythromycin-susceptible Streptococcus pneumoniae ATCC49619 pretreated followed by subculture in absence of compound measured after 24 hrs. A digest of the protocol: (§1)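 Isolates were identified by 16S rDNA sequencing. MIC was determined by CLSI-recommended two-fold broth dilution. For MBC, samples from 1–8 fold MIC were transferred to culture medium and subcultured for 24 h without antibiotic.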

The subject of assay [4] is Haemophilus influenzae. Put plainly: Antibacterial activity against azithromycin-susceptible Haemophilus influenzae ATCC 49247 assessed as reduction in microbial growth by CLSI based two-fold broth dilution method.
The test system of assay [5] is Streptococcus pneumoniae. Put plainly: Selectivity ratio of MBC to MIC for erythromycin-susceptible Streptococcus pneumoniae ATCC49619. A digest of the protocol: as §1
Assay [6] relates to Streptococcus pneumoniae. Put plainly: Antibacterial activity against Streptococcus pneumoniae 07P390 expressing constitutive ermB gene assessed as reduction in microbial growth by CLSI based two-fold broth dilution method.
The subject of assay [7] is Streptococcus pneumoniae. Put plainly: Antibacterial activity against penicillin-susceptible Streptococcus pneumoniae PU 09 expressing mef gene assessed as reduction in microbial growth by CLSI based two-fold broth dilution method.
The subject of assay [8] is Streptococcus pneumoniae. Put plainly: Bactericidal activity against penicillin-susceptible Streptococcus pneumoniae PU 09 expressing mef gene pretreated followed by subculture in absence of compound measured after 24 hrs. A digest of the protocol:
as §1

For assay [9], the system named is Streptococcus pneumoniae. Put plainly: Selectivity ratio of MBC to MIC for penicillin-susceptible Streptococcus pneumoniae PU 09 expressing mef gene. The procedure, abridged:
as §1

Assay [10] has as its system Streptococcus pneumoniae. Put plainly: Bactericidal activity against Streptococcus pneumoniae 07P390 expressing constitutive ermB gene pretreated followed by subculture in absence of compound measured after 24 hrs. A digest of the protocol: as §1
Assay [11] relates to Streptococcus pneumoniae. Put plainly: Selectivity ratio of MBC to MIC for Streptococcus pneumoniae 07P390 expressing constitutive ermB gene. A digest of the protocol:
as §1

Assay [12] has as its system Haemophilus influenzae. Put plainly: Bactericidal activity against azithromycin-susceptible Haemophilus influenzae ATCC 49247 pretreated followed by subculture in absence of compound measured after 24 hrs. The procedure, abridged:
as §1

Assay [13] has as its system Haemophilus influenzae. Put plainly: Selectivity ratio of MBC to MIC for azithromycin-susceptible Haemophilus influenzae ATCC 49247. The procedure, abridged:
as §1

In assay [14] the test system is Streptococcus pyogenes. Put plainly: Antibacterial activity against MLS-resistant Streptococcus pyogenes 01-968 expressing inducible ermB gene assessed as reduction in microbial growth by CLSI based two-fold broth dilution method.
Assay [15] relates to Streptococcus pyogenes. Put plainly: Bactericidal activity against MLS-resistant Streptococcus pyogenes 01-968 expressing inducible ermB gene pretreated followed by subculture in absence of compound measured after 24 hrs. The procedure, abridged: (§2)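 MBC assay. Following MIC determination by CLSI standard two-fold broth dilution, samples at 1–8 fold MIC were transferred to fresh culture medium. They were subcultured for 24 h without antibiotic. Isolates were identified by 16S rDNA sequencing. S. aureus ATCC 29213 was used as a control strain.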

Assay [16] relates to Streptococcus pyogenes. Put plainly: Selectivity ratio of MBC to MIC for MLS-resistant Streptococcus pyogenes 01-968 expressing inducible ermB gene. The procedure, abridged: (§3)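 MBC/MIC ratio. MIC was measured by CLSI standard two-fold broth dilution. MBC was measured by transferring samples at 1–8 fold MIC to culture medium and subculturing for 24 h without antibiotic. Isolates were identified by 16S rDNA sequencing.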

Assay [17] concerns Staphylococcus aureus. The assay can be described thus: Bactericidal activity against MLS/methicillin-resistant Staphylococcus aureus PU 32 expressing inducible ermA gene pretreated followed by subculture in absence of compound measured after 24 hrs. The procedure, abridged:
as §2

Assay [18] has as its system Staphylococcus aureus. The assay can be described thus: Selectivity ratio of MBC to MIC for MLS/methicillin-resistant Staphylococcus aureus PU 32 expressing inducible ermA gene. A digest of the protocol:
as §3

Assay [19] concerns Staphylococcus aureus. Put plainly: Antibacterial activity against MLS-resistant Staphylococcus aureus PU 20 expressing constitutive ermC gene assessed as reduction in microbial growth by CLSI based two-fold broth dilution method.
Assay [20] has as its system Staphylococcus aureus. Put plainly: Bactericidal activity against MLS-resistant Staphylococcus aureus PU 20 expressing constitutive ermC gene pretreated followed by subculture in absence of compound measured after 24 hrs. The procedure, abridged: as §2

Consider `CC[C@H]1OC(=O)[C@@](C)(F)C(=O)[C@H](C)[C@@H](O[C@@H]2O[C@H](C)C[C@H](N(C)C)[C@H]2O)[C@](C)(OC/C=C/c2ccc3[nH]cc(C(=O)O)c(=O)c3c2)C[C@@H](C)/C(=N\OC)[C@H](C)[C@H]2OC(=O)O[C@@]21C`, for which the MIC in assay [1] is 0.5 µg/mL; in assay [2] it was 0.062 µg/mL; in assay [4], 8 µg/mL; in assay [6], 0.5 µg/mL; in assay [7], 2 µg/mL; in assay [14] it was 0.031 µg/mL. Moreover, the MIC in assay [19] was over 256 µg/mL. For the same compound, the MBC in assay [3] amounted to 0.062 µg/mL (≈ 0.0709 µM); in [8], 4 µg/mL (≈ 4.58 µM); in assay [10], 4 µg/mL (≈ 4.58 µM); in assay [12] it was 16 µg/mL (≈ 18.3 µM); in [15], 0.062 µg/mL (≈ 0.0709 µM); in assay [17] it was 2 µg/mL (≈ 2.29 µM). The Selectivity ratio amounted to 1 in assay [5]; 2 in assay [9]; 8 in assay [11]; 2 in assay [13]; 2 in [16]; 4 in [18].

For the compound `CC[C@H]1OC(=O)[C@@](C)(F)C(=O)[C@H](C)[C@@H](O[C@@H]2O[C@H](C)C[C@H](N(C)C)[C@H]2O)[C@](C)(OC)C[C@@H](C)/C(=N\OC/C=C/c2cncc(C(N)=O)c2)[C@H](C)[C@H]2OC(=O)O[C@@]21C`, the MIC in assay [1] was found to be 0.25 µg/mL; in assay [2], 0.031 µg/mL; in assay [4] it was 8 µg/mL; in assay [6], 32 µg/mL; in [7] it was 0.5 µg/mL; in assay [14], 0.062 µg/mL. Further, the MIC in [19] turned out to be 256 µg/mL. Further, the MBC was 0.031 µg/mL (≈ 0.0384 µM) in [3]; 1 µg/mL (≈ 1.24 µM) in assay [8]; over 32 µg/mL in [10]; 16 µg/mL (≈ 19.8 µM) in assay [12]; over 0.5 µg/mL in [15]; over 2 µg/mL in assay [17]. In addition, the MBC in [20] is over 256 µg/mL. The Selectivity ratio in [5] is recorded as 1; in [9], 2; in assay [13] it was 2; in [16], over 8; in assay [18], over 8.

Regarding `CC[C@H]1OC(=O)[C@@](C)(F)C(=O)[C@H](C)[C@@H](O[C@@H]2O[C@H](C)C[C@H](N(C)C)[C@H]2O)[C@](C)(OC/C=C/c2cncc(C(=O)O)c2)C[C@@H](C)/C(=N\OC)[C@H](C)[C@H]2OC(=O)O[C@@]21C`, the MIC is 2 µg/mL in assay [1]; 0.25 µg/mL in assay [2]; 8 µg/mL in assay [4]; 1 µg/mL in [6]; 32 µg/mL in assay [7]; 0.125 µg/mL in assay [14]. In assay [19], the MIC was over 256 µg/mL. The MBC in assay [3] is 0.5 µg/mL (≈ 0.619 µM); in assay [8], over 32 µg/mL; in assay [10], 4 µg/mL (≈ 4.95 µM); in assay [12], 8 µg/mL (≈ 9.9 µM); in [15], over 1 µg/mL; in assay [17], over 16 µg/mL. Further, the Selectivity ratio is 2 in assay [5]; 4 in [11]; 1 in [13]; over 8 in [16]; over 8 in assay [18].

On to `CC[C@H]1OC(=O)[C@@](C)(F)C(=O)[C@H](C)[C@@H](O[C@@H]2O[C@H](C)C[C@H](N(C)C)[C@H]2O)[C@](C)(OC)C[C@@H](C)/C(=N\OCC#Cc2ccc(N)nc2)[C@H](C)[C@H]2OC(=O)O[C@@]21C`, for which the MIC in [1] is 1 µg/mL; in assay [2], 0.25 µg/mL; in [4] it was 16 µg/mL; in assay [6], over 32 µg/mL; in assay [7], 2 µg/mL; in [14], 0.125 µg/mL. Also, the MIC in assay [19] is 256 µg/mL. The MBC was 0.5 µg/mL (≈ 0.644 µM) in [3]; 2 µg/mL (≈ 2.57 µM) in assay [8]; 32 µg/mL (≈ 41.2 µM) in [12]; over 1 µg/mL in [15]; over 8 µg/mL in [17]; over 256 µg/mL in assay [20]. The Selectivity ratio in assay [5] is recorded as 2; in assay [9] it was 1; in assay [13] it was 2; in assay [16], over 8; in assay [18], over 8.
